These results are taken from ChEMBL document CHEMBL1126219, “Acyclic analogues of lipid A: synthesis and biological activities” (J Med Chem, 1992).

For data set [1], the species on record is Mus musculus. The data set is described as follows: Effective dose against Pseudomonas aeruginosa infection in mice. The data set is classed as functional. An outline of the steps:
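B6D2F1 mice made myelosuppressed with cyclophosphamide 200 mg/kg sc on day -4. Compound given iv as Tris salt on day -1. Survival scored over 4 days, groups of 10. ED50 obtained by Probit analysis.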

Data set [2] is filed under the species Mus musculus. Put plainly: Compound was tested for its potency to induce TNF-alpha in murine macrophage cultures in the absence of INF at 1 mg/mL concentration. The data set is classed as functional. The procedure, abridged: (§1)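 Bone marrow cells from B6D2F1 mouse femurs differentiated 8-10 days at 37 °C, 5% CO2 in DMEM with 10% FCS, 5% horse serum and 20% L929 supernatant (CSF-1). Macrophages at 10⁶ cells/mL adhered 3 h, then incubated overnight without IFN-γ. Washed, exposed 4 h to compound in serum-free medium. Supernatant TNF-α measured by cytotoxicity to actinomycin-D-treated L929 cells, as IU/mL.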

The species entered for data set [3] is Mus musculus. The data set is described as follows: Compound was tested for its potency to induce TNF-alpha in murine macrophage cultures in the absence of INF at 10 mg/mL concentration. The data set is classed as functional. The procedure, abridged:
as §1

The species entered for data set [4] is Mus musculus. Put plainly: Compound was tested for its potency to induce TNF-alpha in murine macrophage cultures in the presence of INF at 10 mg/mL concentration. It counts as functional. An outline of the steps:
(§2)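 Macrophages derived from B6D2F1 mouse bone marrow (8-10 days with L929 supernatant as CSF-1 source), plated at 10⁶ cells/mL. Adherent cells primed overnight with 100 units/mL interferon γ, washed, then incubated 4 h with compound in serum-free medium. TNF-α in supernatants determined by cytotoxicity to actinomycin-D-treated L929 cells, as IU/mL.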

Data set [5] deals with Mus musculus. The data set is described as follows: Nonspecific resistance against Pseudomonas aeruginosa infection in mice; administration of a single dose (12.5 mg/kg) 1 day prior to infection, group size 10 mice. The data set is classed as functional. The procedure, abridged:
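B6D2F1 mice given cyclophosphamide 200 mg/kg s.c. on day -4, then a single i.v. dose of 12.5 mg/kg on day -1 (Tris salts). Survival scored after 4 days of observation. Groups of 10 mice.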

Data set [6] can be described thus: The endotoxic potential (LD50) by iv administration and ip administration of galactosamine (400 mg/kg). The data set is classed as ADME, organism-based. The conditions noted are these: mouse, in vivo. An outline of the steps: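 C57BL/6 mice, groups of six. Serial dilutions given i.v. by tail vein (0.2 mL, saline, or isotonic glucose with 1% ethanol) together with galactosamine 400 mg/kg i.p. LD50 calculated by probit analysis from survivors at 1 day.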

The species named for data set [7] is Mus musculus. Put plainly: Compound was tested for its potency to induce TNF-alpha in murine macrophage cultures in the presence of INF at 1 mg/mL concentration. The data set is classed as functional. The procedure, abridged:
as §2

Structures are written as SMILES.

Usually ED50 stands for the dose at which the effect has come halfway, by size or by number of responders. Low readings indicate an effect at a small dose, high ones a need for a large dose. By LD50 is commonly meant the dose at which mortality reaches 50%. In data set [1], `CCCCCCCCCCCC(O)CC(=O)NC1C(OC(=O)CC[C@@H](NC(=O)CC(O)CCCCCCCCCCC)C(=O)O)OC(CO)C(O)C1NC(=O)CC(O)CCCCCCCCCCC` (stereo partly drawn) displayed an ED50 of over 25 mg/kg. The Activity in data set [2] is 27 IU ml-1; in data set [3] it was 464 IU ml-1; in data set [4] it was 609 IU ml-1; in data set [7], 151 IU ml-1. The NSR survival rate in data set [5] was determined as 3. The LD50 in data set [6] is 5.1 mg/kg.
Regarding `CCCCCCCCCCCC(O)CC(=O)NC1C(OC(=O)CC[C@H](NC(=O)CC(O)CCCCCCCCCCC)C(=O)O)OC(CO)C(O)C1NC(=O)CC(O)CCCCCCCCCCC` (stereo partly drawn), in data set [1], the ED50 came out at 1.5 mg/kg. Also, the Activity in data set [2] is 175 IU ml-1; in data set [3], 1069 IU ml-1; in data set [4], 1570 IU ml-1; in data set [7], 294 IU ml-1. The compound also came in with an NSR survival rate in data set [5] of 8. For the same compound, in data set [6], the LD50 is 0.2 mg/kg.
In data set [1], `CCCCCCCCCCCC(O)CC(=O)NC1C(OCCCN(CC(=O)O)C(=O)CC(O)CCCCCCCCCCC)OC(CO)C(O)C1OC(=O)CC(O)CCCCCCCCCCC` (stereo not drawn) had a 50% effective dose (ED50) of 1.5 mg/kg. In addition, the Activity in data set [2] was found to be 523 IU ml-1; in data set [3] it was 1498 IU ml-1; in data set [4], 3050 IU ml-1; in data set [7], 920 IU ml-1. This compound also came in with an NSR survival rate in data set [5] of 10. In data set [6], this compound gave an LD50 of 0.1 mg/kg.
The compound `CCCCCCCCCCCC(O)CC(=O)NC1C(OC(=O)CC[C@H](NC(=O)CC(O)CCCCCCCCCCC)C(=O)O)OC(CO)C(O)C1OC(=O)CC(O)CCCCCCCCCCC` (stereo partly drawn) came in with a median effective dose (ED50) in data set [1] of 5.7 mg/kg. The Activity is reported as 270 IU ml-1 in data set [2], 576 IU ml-1 in data set [3], 3285 IU ml-1 in data set [4] and 1511 IU ml-1 in data set [7]. The NSR survival rate in data set [5] turned out to be 9. The LD50 in data set [6] stood at 0.3 mg/kg.
Turning to `CCCCCCCCCCCC(O)CC(=O)NC1C(OC(=O)CC[C@@H](NC(=O)CC(O)CCCCCCCCCCC)C(=O)O)OC(CO)C(O)C1OC(=O)CC(O)CCCCCCCCCCC` (stereo partly drawn), in data set [1], the ED50 was found to be 0.3 mg/kg. In addition, the Activity in data set [2] is 518 IU ml-1; in data set [3], 688 IU ml-1; in data set [4], over 2409 IU ml-1; in data set [7] it was over 2409 IU ml-1. This compound returned an NSR survival rate in data set [5] of 10. In data set [6], this compound gave a median lethal dose (LD50) of 0.04 mg/kg.
Take `CCCCCCCCCCCC(O)CC(=O)NC1C(OC(=O)C[C@H](NC(=O)CC(O)CCCCCCCCCCC)C(=O)O)OC(CO)C(O)C1OC(=O)CC(O)CCCCCCCCCCC` (stereo partly drawn): in data set [1], the median effective dose (ED50) was over 12.5 mg/kg. Further, the Activity in data set [2] came to 0 IU ml-1; in data set [3] it was 446 IU ml-1; in data set [4], 899 IU ml-1; in data set [7], 25 IU ml-1. The compound further registered an NSR survival rate in data set [5] of 8. Besides, the median lethal dose (LD50) in data set [6] turned out to be 1 mg/kg.
As to `CCCCCCCCCCCC(O)CC(=O)NC1C(OCCCN(CC(=O)O)C(=O)CC(O)CCCCCCCCCCC)OC(CO)C(O)C1O` (stereo not drawn), the Activity in data set [3] and in data set [4] was 0 IU ml-1 each time. This compound also gave an NSR survival rate in data set [5] of 3. The compound also displayed an LD50 in data set [6] of over 5 mg/kg.
`CCCCCCCCCCCC(O)CC(=O)NC1C(OC(=O)C[C@@H](NC(=O)CC(O)CCCCCCCCCCC)C(=O)O)OC(CO)C(O)C1OC(=O)CC(O)CCCCCCCCCCC` (stereo partly drawn) returned a median effective dose (ED50) in data set [1] of 3.1 mg/kg. Further, the Activity came to 218 IU ml-1 in data set [2], 618 IU ml-1 in data set [3], 2768 IU ml-1 in data set [4] and 2708 IU ml-1 in data set [7]. Besides, the NSR survival rate in data set [5] came out at 10. This compound also displayed an LD50 in data set [6] of under 0.05 mg/kg.
